Results gathered from unrelated publications.
Protocols differ between the studies behind these lines.
Target: Calcium/calmodulin-dependent protein kinase type 1D (CAMK1D, Homo sapiens, UniProt Q8IU85)

| Structure (SMILES) | test | conditions | measurement | value |
| --- | --- | --- | --- | --- |
| O=c1[nH]c2ccccc2n1C1CCN(Cc2ccc(-c3[nH]c4cc5ncnc5cc4nc3-c3ccccc3)cc2)CC1 | cell-free assay | 0.5 µM | remaining signal | 107% |
| COc1ncccc1-c1cnn2ccc(N3CCN(C(=O)OC(C)C)CC3)nc12 | binding, competition with immobilised ligand | 1 µM | remaining binding | 100% |
| Cc1nn(C)cc1-c1nc2c(N3CCN(Cc4ccc(Cl)cc4)CC3)c(Cl)cnc2[nH]1 | binding, competition with immobilised ligand | 1 µM | remaining binding | 100% |
| N#CC1(c2ccccn2)CCN(Cc2cc(C(=O)O)c(=O)n3ccccc23)CC1 | cell-free assay, competition with immobilised ligand | 1 µM | remaining binding | 100% |
| Cn1cc(-c2cc(F)cc(N3CCn4c(cc5c4CCCC5)C3=O)c2CO)cc(Nc2ccc(N3CCN(C4COC4)CC3)cn2)c1=O | enzyme activity, inhibitor | 0.1 µM | inhibition | 15% |
| Cn1cncc1[C@](O)(COc1ccc(C#N)cc1-c1ccc(OC(F)(F)F)cc1)c1ccc(C#N)cc1 | cell-free assay, competition with immobilised ligand | 1 µM | remaining binding | 100% |
| Nc1ncc(-c2nc(N3CCOCC3)nc(N3CCOCC3)n2)c(C(F)F)n1 | binding, competition with immobilised ligand | 10 µM | remaining binding | 100% |
| CC(C)(C)c1cc(C=C(C#N)C#N)cc(Br)c1O | enzyme activity, inhibitor | 0.5 µM | remaining activity | 111% |
